Measured values: ChEMBL document CHEMBL4020832, “Development of (6 R)-2-Nitro-6-[4-(trifluoromethoxy)phenoxy]-6,7-dihydro-5 H-imidazo[2,1- b][1,3]oxazine (DNDI-8219): A New Lead for Visceral Leishmaniasis” (J Med Chem, 2018)

Tests used:
[1] = (§1) AUClast in Swiss albino mouse at 40 mg/kg, po after 24 to 48 hrs by LC-MS/MS analysis; type: ADME, organism-based; settings: Swiss albino, in vivo
[2] = Cmax in golden Syrian hamster at 50 mg/kg, po by LC-MS/MS analysis; type: ADME, organism-based, Mesocricetus auratus; set-up: dose 50 mg/kg, route oral; settings: in vivo
Procedure, shortened: (§2)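 Fasted female golden Syrian hamsters. IV dose was 2 mg/kg as a solution in 20% NMP and 40% PEG-400 in citrate buffer (pH 3). Oral dosing at 40–50 mg/kg used PEG-400 as vehicle. Plasma was quantified by LC–MS/MS. AUClast was taken to the last time point (24 or 48 h).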

Liver [3] = test: Metabolic stability in CD-1 mouse liver microsomes assessed as parent compound remaining at 1 uM after 1 hr; type: ADME, microsome
[4] = Volume of distribution at steady state in Sprague-Dawley rat at 1 mg/kg, iv by LC-MS/MS analysis; type: ADME, organism-based; settings: in vivo, read-out: Vdss
Procedure, shortened: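 Fasted male Sprague-Dawley rats received 1 mg/kg iv as a solution in 20% NMP/40% PEG-400 in citrate buffer pH 3. Plasma concentrations by LC–MS/MS used for PK parameter estimation.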

[5] = Half life in Sprague-Dawley rat at 1 mg/kg, iv by LC-MS/MS analysis; type: ADME, organism-based; settings: in vivo
Procedure, shortened: (§3)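 Fasted male Sprague-Dawley rats. IV dose was 1 mg/kg as a solution in 20% NMP and 40% PEG-400 in citrate buffer (pH 3). Oral dose was 40–50 mg/kg as a suspension in 0.08% Tween 80 and 0.5% CMC in water. Plasma was analysed by LC–MS/MS. AUClast was taken to the last time point (24 or 48 h).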

[6] = Half life in Swiss albino mouse at 40 mg/kg, po by LC-MS/MS analysis; type: ADME, organism-based; settings: in vivo
Liver [7] = test: Metabolic stability in human liver microsomes assessed as parent compound remaining at 1 uM after 1 hr; type: ADME, microsome
[8] = Half life in golden Syrian hamster at 50 mg/kg, po by LC-MS/MS analysis; type: ADME, organism-based, Mesocricetus auratus; settings: in vivo
[9] = AUClast in Sprague-Dawley rat at 40 mg/kg, po after 24 to 48 hrs by LC-MS/MS analysis; type: ADME, organism-based; settings: in vivo
[10] = (§4) Cmax in Sprague-Dawley rat at 40 mg/kg, po by LC-MS/MS analysis; type: ADME, organism-based; set-up: dose 40 mg/kg, route oral; settings: Sprague-Dawley, in vivo; procedure, shortened: as §3
[11] = Half life in Sprague-Dawley rat at 40 mg/kg, po by LC-MS/MS analysis; type: ADME, organism-based; settings: in vivo; procedure, shortened: as §3
[12] = (§5) Cmax in Swiss albino mouse at 40 mg/kg, po by LC-MS/MS analysis; type: ADME, organism-based; set-up: dose 40 mg/kg, route oral; settings: Swiss albino, in vivo
[13] = AUClast in Sprague-Dawley rat at 1 mg/kg, iv after 24 to 48 hrs by LC-MS/MS analysis; type: ADME, organism-based; settings: in vivo; procedure, shortened: as §3
[14] = Metabolic stability in hamster liver microsomes assessed as parent compound remaining at 1 uM after 1 hr; type: ADME, microsome; settings: read-out: Stability
[15] = (§6) Tmax in Sprague-Dawley rat at 40 mg/kg, po by LC-MS/MS analysis; type: ADME, organism-based; settings: Sprague-Dawley, in vivo
Procedure, shortened: (§7)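 Fasted male Sprague-Dawley rats dosed orally at 40–50 mg/kg as a suspension in 0.08% Tween 80/0.5% CMC in water. iv reference was 1 mg/kg in 20% NMP/40% PEG-400 in citrate buffer pH 3. Plasma analysed by LC–MS/MS. F from dose-normalized AUClast.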

[16] = (§8) Oral bioavailability in Sprague-Dawley rat at 40 mg/kg by LC-MS/MS analysis; type: ADME, organism-based; settings: Sprague-Dawley, in vivo; procedure, shortened: as §7
[17] = Tmax in golden Syrian hamster at 50 mg/kg, po by LC-MS/MS analysis; type: ADME, organism-based, Mesocricetus auratus; settings: in vivo
[18] = Clearance in Sprague-Dawley rat at 1 mg/kg, iv by LC-MS/MS analysis; type: ADME, organism-based; settings: in vivo; procedure, shortened: as §3
[19] = AUClast in golden Syrian hamster at 50 mg/kg, po after 24 to 48 hrs by LC-MS/MS analysis; type: ADME, organism-based, Mesocricetus auratus; settings: in vivo; procedure, shortened: as §2
[20] = (§9) Tmax in Swiss albino mouse at 40 mg/kg, po by LC-MS/MS analysis; type: ADME, organism-based; settings: Swiss albino, in vivo
[21] = Initial concentration in Sprague-Dawley rat at 1 mg/kg, iv by LC-MS/MS analysis; type: ADME, organism-based; settings: in vivo
Procedure, shortened: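 Male Sprague-Dawley rats, fasted, dosed iv at 1 mg/kg as a solution in 20% NMP/40% PEG-400 in citrate buffer (pH 3). Plasma was analysed by LC–MS/MS and C0 was derived with WinNonlin-type PK analysis.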

[22] = Volume of distribution at steady state in golden Syrian hamster at 2 mg/kg, iv by LC-MS/MS analysis; type: ADME, organism-based, Mesocricetus auratus; settings: in vivo, read-out: Vdss
Procedure, shortened: (§10)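 Fasted female golden Syrian hamsters given 2 mg/kg iv as a solution in 20% NMP and 40% PEG-400 in citrate buffer pH 3. Plasma concentrations determined by LC–MS/MS to derive PK parameters.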

[23] = Half life in golden Syrian hamster at 2 mg/kg, iv by LC-MS/MS analysis; type: ADME, organism-based, Mesocricetus auratus; settings: in vivo; procedure, shortened: as §2
Syrian golden hamster [24] = test: Oral bioavailability in golden Syrian hamster at 50 mg/kg by LC-MS/MS analysis; type: ADME, organism-based, Mesocricetus auratus; settings: in vivo
[25] = AUClast in golden Syrian hamster at 2 mg/kg, iv after 24 to 48 hrs by LC-MS/MS analysis; type: ADME, organism-based, Mesocricetus auratus; settings: in vivo; procedure, shortened: as §2
[26] = Initial concentration in golden Syrian hamster at 2 mg/kg, iv by LC-MS/MS analysis; type: ADME, organism-based, Mesocricetus auratus; settings: in vivo; procedure, shortened: as §10
[27] = Clearance in golden Syrian hamster at 2 mg/kg, iv by LC-MS/MS analysis; type: ADME, organism-based, Mesocricetus auratus; settings: in vivo
Mus musculus [28] = test: as §1; type: ADME, organism-based; settings: in vivo
Syrian golden hamster [29] = test: Oral bioavailability in golden Syrian hamster at 40 mg/kg by LC-MS/MS analysis; type: ADME, organism-based, Mesocricetus auratus; settings: in vivo
[30] = Tmax in golden Syrian hamster at 40 mg/kg, po by LC-MS/MS analysis; type: ADME, organism-based, Mesocricetus auratus; settings: in vivo
[31] = Cmax in golden Syrian hamster at 40 mg/kg, po by LC-MS/MS analysis; type: ADME, organism-based, Mesocricetus auratus; set-up: dose 40 mg/kg, route oral; settings: in vivo; procedure, shortened: as §2
Rattus norvegicus [32] = test: as §4; type: ADME, organism-based; set-up: dose 40 mg/kg, route oral; settings: in vivo; procedure, shortened: as §3
[33] = Apparent permeability from apical to basolateral side in MDCK cells harboring MDR1 at 2 uM after 150 mins by LC-MS/MS analysis; type: ADME, cell-based, Canis lupus familiaris; settings: dog
Procedure, shortened: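 MDCK-MDR1 monolayers were seeded at 2 × 10^5 cells/cm2 and grown to confluence over 4–7 days. Compound at 2 μM in 0.4% DMSO/HBSS was applied apically or basolaterally. Plates were incubated 150 min at 37 °C, 5% CO2, in triplicate. Quantitation was by LC–MS/MS analyte/internal-standard peak-area ratio.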

Mus musculus [34] = test: as §5; type: ADME, organism-based; set-up: dose 40 mg/kg, route oral; settings: in vivo
[35] = Half life in golden Syrian hamster at 40 mg/kg, po by LC-MS/MS analysis; type: ADME, organism-based, Mesocricetus auratus; settings: in vivo
Rattus norvegicus [36] = test: as §6; type: ADME, organism-based; settings: in vivo; procedure, shortened: as §7
Rattus norvegicus [37] = test: as §8; type: ADME, organism-based; settings: in vivo; procedure, shortened: as §7
[38] = AUClast in golden Syrian hamster at 40 mg/kg, po after 24 to 48 hrs by LC-MS/MS analysis; type: ADME, organism-based, Mesocricetus auratus; settings: in vivo; procedure, shortened: as §2
[39] = Octanol/phosphate buffer solution distribution coefficient, log D of the compound at pH 7.4 by LC-MS/MS method; type: physicochemical; settings: octanol/water
Procedure, shortened: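 Shake-flask partition between octanol and 100 mM phosphate buffer pH 7.4 at room temperature, final matrix 1% DMSO. Phases quantified by LC–MS/MS.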

Mus musculus [40] = test: as §9; type: ADME, organism-based; settings: in vivo

| Cmax [2] [ng/mL] | Stability (Liver [3]) [%] | Stability (Liver [7]) [%] | half-life [8] [h] | remaining at 1 h, 1 µM [14] [%] | Tmax [17] [h] | AUC(0-t) [19] [µg·h/mL] | Compound | Vd [4] [L/kg] | half-life [5] [h] | half-life [6] [h] | AUC(0-t) [13] [µg·h/mL] | clearance [18] [mL/min/kg] | C0 [21] [ng/mL] | Vd [22] [L/kg] | half-life [23] [h] | AUC(0-t) [25] [µg·h/mL] | C0 [26] [ng/mL] | other results |
| --- | --- | --- | --- | --- | --- | --- | --- | --- | --- | --- | --- | --- | --- | --- | --- | --- | --- | --- |
| 12000 | 92 | 90 | 3.1 | 48 | 3.3 | 71 | O=[N+]([O-])c1cn2c(n1)OC[C@H](Oc1ccc(C(F)(F)F)cn1)C2 | 1.5 | 2.7 | 30 | 2.47 | 6.1 | 840 |  |  |  |  | AUC(0-t) [1]: 1780 µg·h/mL; AUC(0-t) [9]: 164 µg·h/mL; Cmax [10]: 18000 ng/mL; half-life [11]: 3.5 h; Cmax [12]: 96000 ng/mL; Tmax [15]: 2.7 h; bioavailability [16]: 100%; Tmax [20]: 3.1 h |
| 1100 | 67 | 58 | 17 | 10 | 1.7 | 3.4 | O=[N+]([O-])c1cn2c(n1)OC[C@H](OCc1ccc(-c3ccc(F)cc3F)nc1)C2 |  |  |  |  |  |  | 5.4 | 1.4 | 0.71 | 520 | F (Syrian golden hamster [24]): 21%; clearance [27]: 59 mL/min/kg |

| Compound | Cmax [2] [ng/mL] | Stability (Liver [3]) [%] | Stability (Liver [7]) [%] | half-life [8] [h] | remaining at 1 h, 1 µM [14] [%] | Tmax [17] [h] | AUC(0-t) [19] [µg·h/mL] | Vd [4] [L/kg] | half-life [5] [h] | half-life [6] [h] | AUC(0-t) [13] [µg·h/mL] | clearance [18] [mL/min/kg] | C0 [21] [ng/mL] | Vd [22] [L/kg] | half-life [23] [h] | AUC(0-t) [25] [µg·h/mL] | C0 [26] [ng/mL] | other results |
| --- | --- | --- | --- | --- | --- | --- | --- | --- | --- | --- | --- | --- | --- | --- | --- | --- | --- | --- |
| O=[N+]([O-])c1cn2c(n1)OC[C@H](Oc1ccc(OC(F)(F)F)cc1)C2 |  |  |  |  | 19 |  |  | 2.7 | 3 | 7.8 | 1.51 | 11 | 540 | 6.5 | 1.4 | 0.42 | 660 | AUClast (Mus musculus [28]): 272 µg·h/mL; F (Syrian golden hamster [29]): 100%; Tmax [30]: 3.3 h; Cmax [31]: 2100 ng/mL; Cmax (Rattus norvegicus [32]): 5200 ng/mL; Papp [33]: 32.4 ×10⁻⁶ cm/s; Cmax (Mus musculus [34]): 21000 ng/mL; half-life [35]: 2.2 h; Tmax (Rattus norvegicus [36]): 6.7 h; F (Rattus norvegicus [37]): 100%; AUC(0-t) [38]: 11.2 µg·h/mL; logD [39]: 2.59; Tmax (Mus musculus [40]): 5.3 h |
